Laboratory results from ChEMBL document CHEMBL1687707, “Changes in the plasmodial surface anion channel reduce leupeptin uptake and can confer drug resistance in Plasmodium falciparum-infected erythrocytes” (Antimicrob Agents Chemother, 2008).
Activity calls are given as the source filed them. The rule behind the calls is not given here.

Key:
Plasmodium falciparum [1] = experiment: Antimicrobial activity against wild type Plasmodium falciparum HB3 infected in erythrocytes assessed as growth inhibition after 5 days by SYBR Green I-based fluorescence assay; details: HB3, 5 days
Plasmodium falciparum [2] = experiment: Reduction in hemozoin production in leupeptin resistant-Plasmodium falciparum HB3-leuR1 mutant infected in erythrocytes at 50 uM for 18 hrs by absorbance scan at 400 nm
[3] = target: T1, Cysteine protease falcipain-3 (Plasmodium falciparum) (UniProt Q9NAW4); experiment: Inhibition of Cysteine protease falcipain-3 in Plasmodium falciparum HB3 infected erythrocytes assessed as slowing of substrate hydrolysis by Z-Phe-Arg-AMC substrate hydrolysis assay
T1 sequence (whole entry): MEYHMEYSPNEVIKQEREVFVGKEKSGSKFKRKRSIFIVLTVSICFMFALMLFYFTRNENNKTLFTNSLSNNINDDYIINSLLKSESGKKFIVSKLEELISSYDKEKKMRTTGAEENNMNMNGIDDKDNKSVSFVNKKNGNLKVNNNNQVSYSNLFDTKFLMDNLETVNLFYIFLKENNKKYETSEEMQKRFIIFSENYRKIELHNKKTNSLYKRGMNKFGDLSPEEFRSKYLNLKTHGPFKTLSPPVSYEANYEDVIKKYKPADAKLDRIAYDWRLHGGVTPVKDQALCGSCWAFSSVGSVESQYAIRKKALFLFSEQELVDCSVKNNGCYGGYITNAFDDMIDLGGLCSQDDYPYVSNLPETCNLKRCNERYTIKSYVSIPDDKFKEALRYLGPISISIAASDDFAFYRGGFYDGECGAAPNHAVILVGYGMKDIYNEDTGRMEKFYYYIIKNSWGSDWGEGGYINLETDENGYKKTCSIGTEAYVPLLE
How it was run: (§1)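 Soluble extracts from trophozoite-infected erythrocytes enriched to 95–99% parasitemia (Percoll-sorbitol). Adjusted to 40 μg/ml protein in 0.1 M sodium acetate pH 5.5 with 10 mM DTT, with or without leupeptin. Prewarmed to 37°C; 50 μM Z-Phe-Arg-AMC added; fluorescence 353/442 nm read every 2 min. Rates by regression over 10–90 min, triplicate. K0.5 fit with Hill coefficient 1.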

[4] = target: T2, Falcipain 2 (Plasmodium falciparum) (UniProt Q9N6S8); experiment: Inhibition of Cysteine protease falcipain-2 in Plasmodium falciparum HB3 infected erythrocytes assessed as slowing of substrate hydrolysis by Z-Phe-Arg-AMC substrate hydrolysis assay
T2 sequence (whole entry): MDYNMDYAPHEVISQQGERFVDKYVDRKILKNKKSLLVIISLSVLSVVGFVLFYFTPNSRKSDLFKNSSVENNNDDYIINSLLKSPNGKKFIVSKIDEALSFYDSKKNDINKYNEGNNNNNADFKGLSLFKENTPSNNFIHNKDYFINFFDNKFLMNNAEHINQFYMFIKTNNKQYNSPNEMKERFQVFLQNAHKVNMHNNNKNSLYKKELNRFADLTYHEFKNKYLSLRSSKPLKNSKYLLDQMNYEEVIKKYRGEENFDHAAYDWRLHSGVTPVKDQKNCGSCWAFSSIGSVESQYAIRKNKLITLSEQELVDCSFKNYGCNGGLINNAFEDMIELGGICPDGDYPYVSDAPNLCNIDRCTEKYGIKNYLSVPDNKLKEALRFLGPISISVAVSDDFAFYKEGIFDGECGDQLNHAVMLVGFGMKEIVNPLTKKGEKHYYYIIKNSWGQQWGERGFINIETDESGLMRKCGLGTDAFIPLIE
How it was run: as §1

[5] = Inhibition of PSAC-mediated sorbitol uptake in erythrocytes infected with leupeptin resistant-Plasmodium falciparum HB3-leuR1 at 50 uM; format: cell-based
[6] = (§2) Activity of PSAS assessed as channel-mediated drug uptake measured by inhibition of papain-mediated substrate hydrolysis by Plasmodium falciparum HB3 infected erythrocyte cytosol harvested from cells incubated at 40 uM for 15 mins by Z-Phe-Arg-AMC substrate hydrolysis assay
How it was run: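 They were counted, then lysed at 20% hematocrit with 0.05% saponin. Cytosol from 10⁸ cells went into pH 5.5 acetate with 10 mM DTT and 150 ng/ml papain, then 50 μM Z-Phe-Arg-AMC. Rates came from 353/442 nm readings over 10 min; four experiments.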

Plasmodium falciparum [7] = experiment: Induction of parasite morphology changes in wild type Plasmodium falciparum HB3 infected in erythrocytes assessed as occurrence of enlarged digestive vacuoles by transmission electron microscopy; format: functional, organism-based
How it was run: (§3)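 For electron microscopy, infected erythrocytes were cultured with 100 μM leupeptin for 6 h. They were fixed overnight at 4°C in 2.5% glutaraldehyde/4% paraformaldehyde in 0.1 M cacodylate pH 7.4, postfixed in osmium tetroxide/ferricyanide and stained with uranyl acetate. Samples were Spurr-embedded, and thin sections were lead/uranyl stained and imaged at 80 kV.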

Plasmodium falciparum [8] = experiment: Reduction in formation of hemozoin crystals in wild type Plasmodium falciparum HB3 infected in erythrocytes at 100 uM for 6 hrs by transmission electron microscopy; format: functional, organism-based
How it was run: as §3

[9] = Activity of PSAS assessed as channel-mediated drug uptake measured by inhibition of papain-mediated substrate hydrolysis by leupeptin resistant-Plasmodium falciparum HB3-leuR1 infected erythrocyte cytosol harvested from cells incubated at 40 uM for 15 mins by Z-Phe-Arg-AMC substrate hydrolysis assay
[10] = target: T1, Cysteine protease falcipain-3 (Plasmodium falciparum); experiment: Inhibition of Cysteine protease falcipain-3 in Plasmodium falciparum HB3-leuR1 mutant infected erythrocytes assessed as slowing of substrate hydrolysis by Z-Phe-Arg-AMC substrate hydrolysis assay
How it was run: as §1

Plasmodium falciparum [11] = experiment: Induction of parasite morphology changes in leupeptin resistant-Plasmodium falciparum HB3-leuR1 mutant infected in erythrocytes assessed as occurrence of enlarged digestive vacuoles by transmission electron microscopy; format: functional, organism-based
Plasmodium falciparum [12] = experiment: Reduction in hemozoin production in wild type Plasmodium falciparum HB3 infected in erythrocytes at 50 uM for 18 hrs by absorbance scan at 400 nm
Falcipain 2 [13] = target: Falcipain 2 (Plasmodium falciparum, UniProt Q9N6S8); experiment: Inhibition of Cysteine protease falcipain-2 in Plasmodium falciparum HB3-leuR1 mutant infected erythrocytes by Z-Phe-Arg-AMC substrate hydrolysis assay
How it was run: as §1

Plasmodium falciparum [14] = experiment: Antimicrobial activity against leupeptin resistant-Plasmodium falciparum HB3-leuR1 mutant infected in erythrocytes assessed as growth inhibition after 5 days by SYBR Green I-based fluorescence assay; details: HB3-leuR1, 5 days
Plasmodium falciparum [15] = experiment: Antimicrobial activity against leupeptin resistant-Plasmodium falciparum HB3-leuR1 mutant infected in erythrocytes assessed as growth inhibition after 72 hrs in presence of PSAC antagonist NPF1 by SYBR Green I-based fluorescence assay; format: functional, organism-based
How it was run: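 SYBR green I growth assay for 72 h at 37°C using serial dilutions of several fixed molar ratios of leupeptin and NPF-1. IC50 of each agent interpolated for each ratio and plotted as an isobologram. Background subtracted using chloroquine-killed cultures.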

Falcipain 2 [16] = target: T3, Falcipain 2 (Plasmodium falciparum, UniProt Q9N6S8); experiment: Inhibition of Cysteine protease falcipain-2 in Plasmodium falciparum HB3 infected erythrocytes by Z-Phe-Arg-AMC substrate hydrolysis assay
T3 sequence (Q9N6S8 whole entry): T2 sequence (whole entry)
How it was run: (§4)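 Soluble extracts came from trophozoite-infected cells enriched to 95–99% parasitemia. They were set at 40 μg/ml protein in 0.1 M sodium acetate pH 5.5 with 10 mM DTT and leupeptin, prewarmed to 37°C, then given 50 μM Z-Phe-Arg-AMC. Fluorescence (353/442 nm) was read every 2 min, with rates regressed over 10–90 min and triplicate means. K0.5 came from a 1:1 fit; n=4.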

[17] = target: Cysteine protease falcipain-3 (Plasmodium falciparum, UniProt Q9NAW4); experiment: Inhibition of Cysteine protease falcipain-3 in Plasmodium falciparum HB3-leuR1 mutant infected erythrocytes by Z-Phe-Arg-AMC substrate hydrolysis assay
How it was run: as §1

[18] = Inhibition of PSAC-mediated sorbitol uptake in erythrocytes infected with Plasmodium falciparum HB3 at 50 uM; format: cell-based
How it was run: (§5)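 Percoll-sorbitol-enriched trophozoite-infected cells were washed in PBS, then suspended at 0.5% hematocrit in 280 mM sorbitol, 20 mM sodium HEPES and 0.1 mg/ml BSA, pH 7.4, with PSAC antagonists. Osmotic lysis kinetics gave half-times, and K0.5 was fitted by nonlinear least squares.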

[19] = as §2, with “mins in presence og PSAC antagonist NPF1” for “mins”; format: functional
How it was run: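 Erythrocyte cytosol was released with 0.05% saponin, and 10⁸-cell equivalents were incubated with 150 ng/ml papain and 10 mM DTT at pH 5.5. Z-Phe-Arg-AMC (50 μM) hydrolysis was read every 2 min for 10 min, given as percent inhibition; four experiments.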

[20] = target: T4, Cysteine protease falcipain-3 (Plasmodium falciparum, UniProt Q9NAW4); experiment: Inhibition of Cysteine protease falcipain-3 in Plasmodium falciparum HB3 infected erythrocytes by Z-Phe-Arg-AMC substrate hydrolysis assay
T4 sequence (Q9NAW4 whole entry): T1 sequence (whole entry)
How it was run: as §4

Plasmodium falciparum [21] = experiment: Reduction in formation of hemozoin crystals in leupeptin resistant-Plasmodium falciparum HB3-leuR1 mutant infected in erythrocytes at 100 uM for 6 hrs by transmission electron microscopy; format: functional, organism-based
How it was run: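 Infected erythrocytes cultured with 100 μM leupeptin for 6 h. Fixed overnight at 4°C in 2.5% glutaraldehyde-4% paraformaldehyde in cacodylate pH 7.4. Postfixed in osmium tetroxide-ferricyanide, stained with uranyl acetate, embedded in Spurr's resin. Thin sections stained with uranyl acetate/lead citrate and imaged at 80 kV.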

[22] = target: T2, Falcipain 2 (Plasmodium falciparum); experiment: Inhibition of Cysteine protease falcipain-2 in Plasmodium falciparum HB3-leuR1 mutant infected erythrocytes assessed as slowing of substrate hydrolysis by Z-Phe-Arg-AMC substrate hydrolysis assay
How it was run: as §1

Plasmodium falciparum [23] = experiment: Antimicrobial activity against wild type Plasmodium falciparum HB3 infected in erythrocytes assessed as growth inhibition after 72 hrs by SYBR Green I-based fluorescence assay; format: functional, organism-based; details: HB3, 72 h
Plasmodium falciparum [24] = experiment: Antimicrobial activity against leupeptin resistant-Plasmodium falciparum HB3-leuR1 mutant infected in erythrocytes assessed as growth inhibition after 72 hrs by SYBR Green I-based fluorescence assay; format: functional, organism-based; details: HB3-leuR1, 72 h
How it was run: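 Sorbitol-synchronized cultures seeded at 0.2–0.5% parasitemia, 5% hematocrit in RPMI 1640/25 mM HEPES/2% serum/hypoxanthine. Incubated 72 h at 37°C in 5% O₂-5% CO₂. Freeze-thaw, then SYBR green I, 30 min dark, fluorescence 485/528 nm. Triplicate means with background subtracted (20 μM chloroquine-killed cultures). IC50 by nonlinear fit, three or more experiments.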

[25] = Inhibition of PSAC-mediated sorbitol uptake in erythrocytes infected with Plasmodium falciparum HB3 at 100 to 5000 uM by osmotic lysis half-time determination assay; format: cell-based
How it was run: as §5

[26] = Inhibition of single PSAC in erythrocytes infected with Plasmodium falciparum HB3 at 100 to 5000 uM by cell attached patch clamp method; format: cell-based
How it was run: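 Cell-attached patch-clamp recordings were made on trophozoite-stage infected erythrocytes. Bath and pipette solutions were symmetric: 1,000 mM choline chloride, 115 mM NaCl, 10 mM MgCl₂, 5 mM CaCl₂ and 20 mM sodium HEPES, pH 7.4.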

[27] = Inhibition of single PSAC in erythrocytes infected with leupeptin resistant-Plasmodium falciparum HB3-leuR1 cell attached patch clamp method; format: cell-based
[28] = Inhibition of PSAC-mediated sorbitol uptake in erythrocytes infected with leupeptin resistant-Plasmodium falciparum HB3-leuR1 by osmotic lysis half-time determination assay; format: cell-based

Structure (SMILES): CC(=O)N[C@@H](CC(C)C)C(=O)N[C@@H](CC(C)C)C(=O)N[C@H](C=O)CCCNC(=N)N [LEUPEPTIN]
- IC50 (Plasmodium falciparum [1]): 18000 nM
- Activity (Plasmodium falciparum [2]): inactive
- inhibition [3]: Active
- inhibition [4]: Active
- inhibition [5]: inactive
- Activity [6]: Active
- Activity (Plasmodium falciparum [7]): Active
- Activity (Plasmodium falciparum [8]): Active
- Activity [9]: inactive
- inhibition [10]: Active
- Activity (Plasmodium falciparum [11]): inactive
- Activity (Plasmodium falciparum [12]): Active
- IC50 (Falcipain 2 [13]): 98 nM
- IC50 (Plasmodium falciparum [14]): 74000 nM
- growth inhibition (GI) (Plasmodium falciparum [15]): inactive
- IC50 (Falcipain 2 [16]): 87 nM
- IC50 [17]: 98 nM
- inhibition [18]: inactive
- Activity [19]: inactive
- IC50 [20]: 87 nM
- Activity (Plasmodium falciparum [21]): inactive
- inhibition [22]: Active

Structure (SMILES): C=C[C@H]1CN2CC[C@H]1C[C@H]2[C@H](O)c1ccnc2ccc(OC)cc12 [QUININE]
- IC50 (Plasmodium falciparum [23]): 77.1 nM
- IC50 (Plasmodium falciparum [24]): 74 nM

Structure (SMILES): O=C(CCc1ccc(O)cc1)c1c(O)cc(O)cc1O[C@@H]1O[C@H](CO)[C@@H](O)[C@H](O)[C@H]1O [PHLORIZIN]
- inhibition [25]: Active
- IC50 [26]: 17000 nM
- IC50 [27]: 340000 nM
- inhibition [28]: inactive

Structure (SMILES): CN(CC[C@H](N)CC(=O)N[C@H]1C=C[C@H](n2ccc(N)nc2=O)O[C@@H]1C(=O)O)C(=N)N [BLASTICIDIN_S]
- IC50 (Plasmodium falciparum [1]): 430 nM
- IC50 (Plasmodium falciparum [14]): 1150 nM

Structure (SMILES): CC(C)C[C@H](NC(=O)[C@H]1O[C@@H]1C(=O)O)C(=O)NCCCCN=C(N)N [E-64]
- IC50 (Plasmodium falciparum [1]): 3690 nM
- IC50 (Plasmodium falciparum [14]): 5880 nM

Structure (SMILES): C[C@@H]1CC[C@H]2[C@@H](C)C(=O)O[C@@H]3O[C@@]4(C)CC[C@@H]1[C@]32OO4 [ARTEMISININ]
- IC50 (Plasmodium falciparum [23]): 8.36 nM
- IC50 (Plasmodium falciparum [24]): 7.71 nM

Structure (SMILES): CC(C)CC(=O)N[C@H](C(=O)N[C@H](C(=O)N[C@@H](CC(C)C)[C@@H](O)CC(=O)N[C@@H](C)C(=O)N[C@@H](CC(C)C)[C@@H](O)CC(=O)O)C(C)C)C(C)C [PEPSTATIN]
- IC50 (Plasmodium falciparum [1]): 39200 nM
- IC50 (Plasmodium falciparum [14]): 29400 nM
